Bioassay records as filed in PubChem.
TCR CD3 inh – inhibitors of human TCR-CD3 interaction, primary screen, biochemical, fluorescence, TAMRA-labeled TCR probe; T-cell receptor (TCR); inhibition, % at 9.4 µM; 360,000 tested, 0.37% active; in the data active means inhibition above about 19%;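 further: recombinant mutant TCR 2C K166C tagged with TAMRA read by polarization; 0% = receptor in buffer alone and 100% = receptor with positive control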
mABHD4 FP – ABHD4 inhibitors, primary screen, biochemical, fluorescence polarization, mouse | (Lyso)-N-acylphosphatidylethanolamine lipase (Mus musculus), Q8VD66 | purified mABHD4, FP-Rh probe fluorescence polarization | inhibition, % at 8.92 µM | 370,000 tested, 0.54% active | AID 720543, 2013;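 active means inhibition exceeding the mean over every tested compound plus 3 SD, cut at about 30% in these data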;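 further: 0% = plate median of compound wells and 100% = S159A mutant with DMSO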
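Assay system: mouse ABHD4 enzyme, wild type / Also added: fluorescent activity-based probe FP-Rh / Doses: single nominal dose of 8.92 µM, 0.89% DMSO final / Timing: 45 min compound pre-incubation plus 60 min probe step, 25 °C / Signal: FP readout, ex 525 nm / em 598 nm / Control set: S159A mutant/DMSO as 100%, compound-well median as 0%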
PRMT1 FP inh – PRMT1 methyltransferase inhibitors, primary screen, biochemical, fluorescence polarization | 370,000 tested, 1.3% active | AID 652257, 2013 | Protein arginine N-methyltransferase 1 (Homo sapiens), Q99873 | recombinant PRMT1, activity-based probe fluorescence polarization | inhibition, % at 2.79 µM;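 active means inhibition above about 21% made by adding two undisclosed values, limit read from the data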
HTRA1 inh – HTRA1 serine protease inhibitors, primary screen, biochemical, fluorescence polarization, HTS | inhibition, % at 5.96 µM | recombinant HTRA1, FP-rhodamine activity-based probe | Q92743 | 340,000 tested, 0.5% active; in the data active means inhibition above about 36%;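 further: 0% = enzyme with DMSO and 100% = wells lacking enzyme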
Target sequence (Q92743 whole entry, looked up): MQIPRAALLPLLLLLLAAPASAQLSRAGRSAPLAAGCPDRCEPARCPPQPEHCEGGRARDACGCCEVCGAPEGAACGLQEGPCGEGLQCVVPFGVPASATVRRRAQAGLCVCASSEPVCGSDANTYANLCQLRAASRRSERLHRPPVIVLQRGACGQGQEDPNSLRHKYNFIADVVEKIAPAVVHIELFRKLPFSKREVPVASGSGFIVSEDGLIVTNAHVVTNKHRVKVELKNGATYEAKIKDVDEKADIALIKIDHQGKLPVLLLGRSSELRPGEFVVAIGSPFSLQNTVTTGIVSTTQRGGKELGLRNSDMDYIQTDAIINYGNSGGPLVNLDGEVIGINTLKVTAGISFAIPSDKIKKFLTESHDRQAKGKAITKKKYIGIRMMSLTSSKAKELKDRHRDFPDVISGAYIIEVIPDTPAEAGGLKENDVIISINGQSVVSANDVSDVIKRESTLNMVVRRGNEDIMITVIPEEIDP
SIAE primary – human SIAE inhibitors, primary screen, biochemical, fluorescence polarization, FP-Rh probe, 1536-well HTS; inhibition, % at 9.66 µM; SIAE FP-Rh probe binding; AID 1053197, 2014; Sialate O-acetylesterase (Homo sapiens), Q9HAT2; 370,000 tested, 0.69% active;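 active means inhibition above a cutoff: mean of compounds within the control limits plus 3 SD of those, cut at about 17% in these data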;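 further: 0% = plate median of compound wells and 100% = probe without SIAE protein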
ABHD4 confirm – ABHD4 inhibitors, retest, confirmation, biochemical, fluorescence polarization, mouse. inhibition, % at 8.92 µM. purified mABHD4, FP-Rh probe fluorescence polarization. shares compounds with mABHD4 FP. 1,800 tested, 55% active;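 active means mean inhibition across replicates above the hit cutoff set in the primary screen, cut at about 30% in these data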;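 further: 0% = wild-type ABHD4 with DMSO and 100% = catalytically dead S159A mutant with DMSO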
Active calls of the source: *; · = no result shown. Sampled rows, rich in hits. Any-hit rate of the full collection: about 2.6%.

SMILES	TCR CD3 inh	mABHD4 FP	PRMT1 FP inh	HTRA1 inh	SIAE primary	ABHD4 confirm
COc1ccc(OCC(=O)Nc2nc3ccccc3[nH]2)cc1	2.6	39.3*	-2.9	-3.7	-12.3	39.0*
CCOC(=O)C1=C(CSc2nc(-c3ccncc3)ccc2C#N)OC(N)=C(C#N)C1c1ccc(OC)cc1 (stereo not given)	-17.2	-4.8	14.8	-15.4	-16.1	·
CCC[C@H]1[C@@H](OC(=O)N2CCN(c3ccccc3)CC2)CC[C@@]23CCCN2C(=O)CCC[C@@H]13	·	3.8	1.3	·	4.4	·
Nc1ccc(Br)c2cccnc12	5.7	39.9*	5.9	20.4	4.4	15.9
Fc1ccc(-c2nc3c(Cl)cc(C(F)(F)F)cn3c2Cc2cccc(F)c2)cc1	2.4	-19.0	-3.6	·	-4.4	·
O=C(NCc1ccccc1)c1sc(=S)n2c1[nH]c(=O)c1ccccc12	2.7	32.3*	2.5	9.9	-16.6	42.4*
COc1cc(Cl)ccc1OCc1cc(C(=O)N2C[C@]3(C)C[C@H]2CC(C)(C)C3)no1	7.4	32.4*	0.5	-24.1	-7.4	27.2
O=c1cc(CSc2nnnn2-c2ccccc2)[nH]c2[nH]n(-c3ccccc3)c(=O)c12	3.7	32.2*	10.8	22.4	9.1	4.7
O=C(O)c1ccc(Nc2ccc(F)c(F)c2)c([N+](=O)[O-])c1	-3.6	31.7*	-0.4	1.8	-3.3	31.9*
NS(=O)(=O)c1ccc(NC2=CC(=O)C(=O)c3ccccc32)cc1	-5.3	30.6*	15.8	14.4	5.1	8.9
Cc1ccc(-c2cc(NC(=O)Cc3c(C)[nH]c4ccccc34)ccc2Nc2cccnc2)cc1	-1.9	32.3*	5.4	·	8.1	37.1*
CCOC(=O)c1c(-c2ccccc2)[nH]c2ccc(O)cc12	-6.1	30.9*	-1.6	-9.5	4.7	42.1*
CC(=O)Nc1c(-c2ccc(C(F)(F)F)cc2)nc2ncccn12	·	16.5	-3.1	·	2.2	·
CCOc1ccc(Nc2ccc(C(=O)O)cc2[N+](=O)[O-])cc1	-9.1	59.6*	-5.8	1.4	6.2	44.8*
Nc1nc(N)nc(-c2ccccn2)n1	6.2	-0.8	0.2	5.9	-4.9	·
O=C(CSc1ccccc1)NC1CCCCN(Cc2cccc(Cl)c2)C1=O (stereo not given)	·	2.4	-1.5	·	0.4	·
O=C(O)C1Nc2c(O)cccc2C2C=CCC12 (stereo not given)	71.9*	43.5*	19.1	50.1*	63.9*	47.2*
Cc1cc(C)nc(N/N=C/c2cccc([N+](=O)[O-])c2)n1	-1.9	-1.8	1.6	·	-5.8	·
COc1cccc(OC)c1NC(=O)OCCN1CCCC12CCC(c1ccccc1)CC2 (stereo not given)	·	3.9	-2.6	·	2.7	·
CCOC(=O)c1ccc(NC(=O)C(C)N2C(=O)c3ccccc3C2=O)cc1 (stereo not given)	6.0	-13.8	0.5	1.0	8.8	·
COc1cccc(OC)c1C(=O)Nc1ccc(N2CCCC2)cc1	2.5	32.9*	2.7	3.8	8.7	38.1*
O=C1C[C@@H](O)[C@H](O)c2cccc(O)c21	·	34.7*	10.8	·	-6.0	19.1
O=C(/C=C/c1ccc([N+](=O)[O-])cc1)c1ccccc(=O)c1O	1.6	43.2*	15.0	27.0	14.2	12.4
COC(=O)[C@@H](CC(C)C)CP(=O)(OC)[C@@H](C)NC(=O)OCc1ccccc1 (stereo not given in full)	·	-2.8	0.8	·	2.0	·
O=C1NN(c2ccccc2)C(=O)/C1=C\c1ccc(-c2cc([N+](=O)[O-])ccc2O)o1	-0.3	33.6*	0.8	15.0	2.3	44.3*
SMILES	TCR CD3 inh	mABHD4 FP	PRMT1 FP inh	HTRA1 inh	SIAE primary	ABHD4 confirm
CCc1ccc(OCC(=O)Nc2ccc(N3CCN(C(=O)c4ccccc4)CC3)cc2)cc1	-6.0	58.3*	0.3	-5.5	4.3	6.5
Cc1ccc(-n2c(SCC(=O)c3ccccc3Br)nnc2-c2ccncc2)cc1	·	2.4	6.2	·	2.2	·
Cc1cccc[n+]1CC(=O)Nc1ccc([N+](=O)[O-])cc1	8.4	-2.0	-3.2	-1.4	-2.1	·
Cc1cc(OC(C)CCN2CCC(C(O)(c3ccccc3)c3ccccc3)CC2)ccc1Br (stereo not given)	·	22.0	-3.2	·	1.6	·
O=C(O)c1ccc(NC2=C/C(=N/S(=O)(=O)c3ccccc3)c3ccccc3C2=O)cc1	7.6	48.4*	6.5	34.2	9.2	65.5*
Cc1cc(NC(=O)CSc2nnnn2C)n(-c2ccccc2)n1	5.7	56.5*	2.1	-7.0	4.0	-0.5
Cc1ccc(SCC2=NN(c3nc(C)cc(C)n3)C(=O)C2)cc1	-3.5	9.8	-0.8	32.7	7.4	·
COC(=O)C[C@@H]1CC[C@H]2[C@@H](COc3ccc(NC(=O)NC(C)C)cc3C(=O)N2C)O1	·	-2.7	-1.7	·	-5.8	·
CCOC(=O)c1c(CSc2ccsc2)n(C)c2cc(Br)c(O)c(CN(C)C)c12	6.6	29.6*	-0.2	-4.8	7.7	1.7
COc1ccccc1CNc1nc(NCCOc2ccccc2)c2sccc2n1	9.8	37.1*	-5.4	·	6.3	40.4*
O=C1/C(=C/C=C/c2ccco2)SC(=S)N1c1ccc(O)cc1	10.5	37.0*	25.0*	23.1	8.6	-42.0
COc1ccc2nc(NC(=O)Nc3cccc4ccccc34)sc2c1	-2.8	30.1*	-0.9	-2.4	-1.3	-0.9
O=C(N/N=C/c1ccc(O)c(O)c1O)/C(=C/c1ccc([N+](=O)[O-])cc1)NC(=O)c1ccccc1	18.0	56.8*	24.4*	62.9*	12.4	67.1*
Oc1ccc(N2CCN(Cc3c(-c4ccccc4)nc4ccccn34)CC2)cc1	2.9	30.5*	22.3*	16.8	5.9	-2.9
Cc1ccc2[nH]c3c(NCc4ccccc4)ncnc3c2c1	1.1	41.2*	1.6	·	24.1*	20.2
O=C(O)c1ccc(CSc2nnc(-c3ccco3)o2)cc1	2.7	-6.3	-1.3	0.7	9.3	·
Cc1nc2ccccc2c(=O)n1CCc1ccccc1	3.2	5.8	-0.5	7.9	11.9	·
O=C(O)c1ccc(N/N=C/c2cn(Cc3ccc(F)cc3)c3ccccc23)cc1	5.6	49.5*	18.2	-1.6	10.4	55.3*
CCN(CC)S(=O)(=O)c1ccc(O)c(C(=O)OCC(=O)N2CCCC2)c1	-5.6	5.2	-2.9	5.4	-1.8	·
COc1ccc(Br)cc1/C=C(\C(=O)O)c1ccc(S(=O)(=O)N2CCCC2)s1	-5.6	29.6*	7.5	-9.6	-3.8	13.3
Cc1ccccc1Cn1cc(CN2[C@H](C)COc3cc(Br)ccc3S2(=O)=O)nn1	·	1.8	-3.2	·	2.0	·
O=C(CSc1nnc(-c2ccccc2F)n1C1CC1)NC(=O)c1cccc([N+](=O)[O-])c1	6.3	-0.7	4.0	-0.9	-1.6	·
